# This is a sample that favours compounds with a hit; in the whole collection about 3.1% have one here.
# MBD2 DNA inh: blocks human MBD2 binding to methylated DNA | Q9UBB5 | TR-FRET, MBD2 binding to methylated oligonucleotide | inhibition, % at 4.4 µM | hit rate 0.31% among 370,000; in the data active = inhibition above about 13%
# rCAG RNA binder: molecules binding r(CAG) RNA repeats | r(CAG) RNA repeat, TO-PRO-1 dye displacement fluorescence | hit rate 1.3% among 370,000 | inhibition, % at 3 µM;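 active = inhibition above the plate cutoff, the mean of all test compounds on that plate plus 3 SD, cut at about 35% in these data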;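 also: 0% = DMSO alone and 100% = 100 µM mitoxantrone as full dye displacement; higher means more dye released from RNA so lower well fluorescence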
# CSN inh: CSN deneddylation inhibition. AID 651999. hit rate 0.38% among 360,000. Purified CSN, SCF-Nedd8-OG deneddylation, fluorescence polarization. inhibition, % at 12.5 µM;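 active = pattern-corrected inhibition above about 35%, with an unprinted fluorescence ratio check between 0.5 and 1.5, limit read from the data, passing the limit was not always enough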;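 also: 0% = enzyme with substrate and 100% = substrate without enzyme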
#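 test system = HEK293T-derived human Csn5 enzyme | amount = 0.24 nM Csn5 enzyme, final concentration | medium = Tris/NaCl/DTT buffer, pH 7.5 | schedule = 90 min reaction at room temperature | signal = FP | evaluation = inhibition of Csn5 cleavage, % | compound dosing = single dose of 12.5 µM compound with 0.25% DMSO | probe or stimulus = 10 nM SCFSkp2-Nedd8OG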
# LEDGF integ inh: blocks HIV-1 LEDGF/p75-dependent DNA integration; hit rate 0.64% among 370,000; TR-FRET IN-LEDGF/p75 DNA integration, Eu/Cy5; AID 743269; inhibition, % at 3.7 µM;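 active = inhibition above the screen-wide mean plus 3 SD, cut at about 13% in these data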;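 also: signal is the Cy5 over europium emission ratio at 671 and 618 nm; 0% = plate median of compound wells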
# UHRF1 binding: human UHRF1 methylated DNA binding inhibitors; UHRF1 binding to methylated oligo, TR-FRET; hit rate 0.75% among 370,000; Q96T88; inhibition, % at 4.4 µM; AID 687016; in the data active = inhibition above about 21%;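 also: UHRF1 SRA domain binding a hemimethylated CpG hairpin DNA probe; 0% = median of test compound wells and 100% = reference inhibitor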
# Target sequence (Q96T88 whole entry, looked up, the tested form may be a part): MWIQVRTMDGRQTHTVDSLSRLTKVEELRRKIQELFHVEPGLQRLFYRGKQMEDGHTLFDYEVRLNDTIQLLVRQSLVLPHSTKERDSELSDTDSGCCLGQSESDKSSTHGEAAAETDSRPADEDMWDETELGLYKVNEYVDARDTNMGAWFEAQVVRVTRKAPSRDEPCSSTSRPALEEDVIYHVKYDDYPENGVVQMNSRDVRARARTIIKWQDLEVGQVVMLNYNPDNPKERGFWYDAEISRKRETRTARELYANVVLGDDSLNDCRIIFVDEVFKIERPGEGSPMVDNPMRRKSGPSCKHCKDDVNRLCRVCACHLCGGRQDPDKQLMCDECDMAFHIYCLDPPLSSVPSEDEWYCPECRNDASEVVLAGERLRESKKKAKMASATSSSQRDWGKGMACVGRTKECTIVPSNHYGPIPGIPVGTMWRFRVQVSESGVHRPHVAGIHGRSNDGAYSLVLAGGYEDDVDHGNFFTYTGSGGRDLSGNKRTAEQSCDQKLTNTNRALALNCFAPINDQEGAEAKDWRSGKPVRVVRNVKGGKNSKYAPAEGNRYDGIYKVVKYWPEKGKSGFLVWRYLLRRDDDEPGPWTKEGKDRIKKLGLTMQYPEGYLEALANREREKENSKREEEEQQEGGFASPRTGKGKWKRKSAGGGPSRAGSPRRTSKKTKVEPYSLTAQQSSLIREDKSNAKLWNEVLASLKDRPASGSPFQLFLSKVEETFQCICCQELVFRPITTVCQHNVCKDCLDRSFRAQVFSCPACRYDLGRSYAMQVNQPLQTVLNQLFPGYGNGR
# ATG4B inhibitor: inhibitors of human ATG4B cysteine protease; AID 504462; hit rate 0.51% among 340,000; ATG4B cleavage of LC3-PLA2, NBD-HPC fluorescence, 1 h; inhibition, % at 8.33 µM; in the data active = inhibition above about 40%
# ATG4B conf: confirmation of human ATG4B inhibitors. ATG4B protease fluorescent substrate cleavage assay. shares compounds with ATG4B inhibitor. inhibition, % at 8.33 µM. hit rate 92% among 320; in the data active = inhibition above about 39%
# PLA2 counter: inhibits human PLA2, flagging false ATG4B inhibitors; shares compounds with ATG4B inhibitor; purified PLA2, NBD-C6-HPC fluorescence, 45 min; inhibition, % at 8.33 µM; hit rate 66% among 1,600; AID 588402; in the data active = inhibition above about 50%
# rCAG bind conf: r(CAG) RNA repeat binding, confirmation; shares compounds with rCAG RNA binder; TO-PRO-1 dye displacement fluorescence; inhibition, % at 3 µM; hit rate 70% among 4,300; AID 652065;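 active = inhibition above a per-plate cutoff, the mean inhibition of sample wells plus 3 SD, cut at about 35% in these data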;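 also: loss of TO-PRO-1 fluorescence as compound displaces dye from 1x1 AA loop RNA; 0% = DMSO only wells and 100% = 100 µM mitoxantrone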
# DNA CAG counter: counter-screen for rCAG RNA binders: DNA CAG dye complex inhibitors; shares compounds with rCAG RNA binder; d(CAG) DNA oligo TO-PRO-1 dye displacement, fluorescence; inhibition, % at 3 µM; hit rate 94% among 4,300; AID 652068;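 active = inhibition above its plate's cutoff, the mean test-well inhibition plus 3 SD, cut at about 4.8% in these data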;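 also: 0% = DNA dye mix with DMSO and 100% = 100 µM mitoxantrone; hits displace the dye from DNA and so lower well fluorescence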
# DNA CAG DR: DNA CAG dye complex inhibition, dose response counter-screen; hit rate 20% among 250; DNA CAG/GTC duplex TO-PRO-1 dye displacement fluorescence; AID 686960; IC50, µM; shares compounds with rCAG RNA binder; in the data active = IC50 below about 10 µM
# * = called active by the depositor; i = inactive; x = not tested or not shown.
SMILES,MBD2 DNA inh,rCAG RNA binder,CSN inh,LEDGF integ inh,UHRF1 binding,ATG4B inhibitor,PLA2 counter,rCAG bind conf,DNA CAG counter,others
CC(=O)NNC(=O)C(O)(c1ccccc1)c1ccccc1,-2,-3,5,-2,-1,-12,x,x,x,
CC(/C=C1\SC(=S)N(CCCC(=O)Nc2ccc(C(=O)O)cc2)C1=O)=C\c1ccccc1,-10,74*,11,4,-5,65*,28,85*,53*,ATG4B conf=41*
Nc1[nH]c2cc(Cl)ccc2c1C(=O)N1CCOCC1,-5,4,x,8,-2,x,x,x,x,
Cc1ccc(/C=C2\SC(=S)N(C(Cc3ccccc3)C(=O)O)C2=O)cc1 (stereo unspecified),6,42*,4,0,-4,48*,22,80*,37*,ATG4B conf=79*
COCCNC(=O)C(Cc1c[nH]c2ccccc12)NC(=O)OCc1ccccc1 (stereo unspecified),-4,-6,6,-1,-1,1,x,x,x,
CCc1ccc(NC(=O)COc2ccc(/C=C(/C#N)c3nc4ccccc4[nH]3)cc2OC)cc1,-1,8,2,2,1,6,x,x,x,
CC1=CCC[C@@H]2[C@@](C)(CC/C(C)=C/C(=O)O)[C@H](C)CC[C@@]12C,-3,45*,2,0,4,79*,81*,43*,8.6*,
Cc1ccc(S(=O)(=O)Oc2ccc(/C=C3\C(=N)N4N=C(S(C)(=O)=O)SC4=NC3=O)cc2)cc1,3,63*,3,1,-1,66*,77*,88*,66*,
Fc1cccc(CNC2CCC23CCC(c2ccccc2)CC3)c1 (stereo unspecified),-5,x,x,1,-4,x,x,x,x,
COc1ccccc1C1C2=C(N=c3s/c(=C/c4cccc(OCC(=O)O)c4)c(=O)n31)c1ccccc1CC2 (stereo unspecified),3,59*,5,3,-2,50*,56*,78*,43*,
O=C(c1ccc(Cl)cc1)C1CCN(c2ncnc3sccc23)CC1,3,x,x,-2,-2,x,x,x,x,
O=C(N[C@H]1CC[C@@H]2SC[C@@H](C(=O)O)N2C1=O)OCC1c2ccccc2-c2ccccc21,-5,26,x,6,-2,x,x,x,x,
O=C(NCCN1CCOCC1)c1ccccc1N1C(=O)[C@@H]2Cc3c([nH]c4ccccc34)C(c3ccccc3)N2C1=O (stereo partly specified),-1,6,-2,-2,-1,-6,x,x,x,
O=C(Nc1ccc(S(=O)(=O)Nc2nccs2)cc1)C1CC(=O)N(c2ccccc2)C1 (stereo unspecified),x,x,-2,x,x,-5,x,x,x,
O=C(NCc1cccc(Cl)c1)c1ccc(S(=O)(=O)Nc2cccc(C(F)(F)F)c2)cc1,-1,42*,5,1,-3,58*,60*,45*,9.1*,
O=C(Nc1nc2c(F)cccc2s1)c1ccco1,-1,2,-5,-2,0,12,x,x,x,
COc1cccc(-c2nc(SCC(=O)Nc3nc(-c4ccccc4)c(C)s3)[nH]c(=O)c2C#N)c1,-3,70*,5,-1,-1,42*,38,92*,76*,ATG4B conf=75*
O=C(c1ccc(Cl)c(S(=O)(=O)N2CCc3ccccc3C2)c1)N1CCN(c2ccccc2)CC1,-2,7,-2,-3,3,27,x,x,x,
O=C(Nc1nc(-c2ccco2)c(-c2ccco2)s1)c1c(F)cccc1Cl,1,78*,49*,48*,15,64*,79*,28,14*,
Cc1ccc(-c2csc(NC(=O)c3cccc(C)c3)c2C(=O)O)cc1,-1,77*,6,-1,8,45*,52*,58*,21*,
O=S1(=O)c2ccc(Br)cc2OC[C@@H](c2ccccc2)N1Cc1cn(Cc2ccccc2)nn1,4,7,x,3,16,x,x,x,x,
Cc1nc2c(C(=O)NCCc3ccccc3Cl)c[nH]n2c(=O)c1Cl,-10,71*,3,2,-1,43*,57*,74*,33*,DNA CAG DR=4.5*
O=C1NC(=O)/C(=C/c2ccccc2OCc2ccccc2)S1,-5,67*,9,3,-2,46*,53*,60*,16*,
O=C(Nc1ccccc1C(=O)O)c1cc(S(=O)(=O)NCc2ccccc2)ccc1Cl,-5,49*,-1,0,2,27,x,39*,6.5*,
O=C(CSc1nnc(-c2ccncc2)n1-c1ccccc1)Nc1cccc2ccccc12,-5,5,x,1,0,x,x,x,x,
SMILES,MBD2 DNA inh,rCAG RNA binder,CSN inh,LEDGF integ inh,UHRF1 binding,ATG4B inhibitor,PLA2 counter,rCAG bind conf,DNA CAG counter,others
COc1ccc(C(=O)/C=C/c2ccc(OCc3ccccc3)cc2)cc1CSCC(=O)O,3,57*,21,3,0,49*,69*,78*,36*,
COc1ccc(/C=C/S(=O)(=O)NCCc2ccccc2)c(CNC(=O)OC(C)(C)C)c1,-8,2,x,-2,-3,x,x,x,x,
O=C(Nc1ccccc1Cc1ccccc1)c1ccccc1NS(=O)(=O)c1ccc(Cl)s1,5,91*,-4,3,0,82*,83*,91*,66*,
O=C(Nc1sc(-c2ccccc2)cc1C(=O)O)c1ccccc1,1,85*,1,1,-2,68*,81*,73*,34*,DNA CAG DR=i
CC(=O)Nc1ccc(S(=O)(=O)Nc2nc3ccccc3nc2Nc2ccc3ccccc3c2)cc1,0,75*,45*,-2,0,48*,58*,93*,82*,
Cc1ccc(-c2ccc(C(=O)Nc3ccccc3)o2)c2ccccc12,-1,10,2,-1,1,-6,x,x,x,

# Screening data (PubChem BioAssay)
